Test results taken from ChEMBL document CHEMBL1140880, “Arylphthalazines as potent, and orally bioavailable inhibitors of VEGFR-2” (Bioorg Med Chem, 2009).
≈ marks a conversion by molar mass, not a printed value. Each block holds one compound with its values, some of them ahead of it.

Tests used:
HUVEC = test: Inhibition of VEGF-stimulated HUVEC cell proliferation treated before 2 hrs of VEGF challenge assessed after 3 days by [3H]thymidine incorporation assay; format: functional; conditions: Homo sapiens, read-out: ED50 (the source's name)
Procedure, shortened: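 HUVEC seeded at 1 × 10^4 cells/well in EGM and allowed to adhere ≥4 h. Cells then quiesced 72 h in medium lacking EGF, VEGF and FGF with 1% FBS. Compound added for 2 h (0.1% DMSO), then stimulation with VEGF-165 (5 ng/well) for 3 days.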

[1] = target: T1, Vascular endothelial growth factor receptor 2 (Homo sapiens, UniProt P35968); test: Inhibition of VEGFR2 by HTRF method
Target sequence in this assay (P35968 whole entry): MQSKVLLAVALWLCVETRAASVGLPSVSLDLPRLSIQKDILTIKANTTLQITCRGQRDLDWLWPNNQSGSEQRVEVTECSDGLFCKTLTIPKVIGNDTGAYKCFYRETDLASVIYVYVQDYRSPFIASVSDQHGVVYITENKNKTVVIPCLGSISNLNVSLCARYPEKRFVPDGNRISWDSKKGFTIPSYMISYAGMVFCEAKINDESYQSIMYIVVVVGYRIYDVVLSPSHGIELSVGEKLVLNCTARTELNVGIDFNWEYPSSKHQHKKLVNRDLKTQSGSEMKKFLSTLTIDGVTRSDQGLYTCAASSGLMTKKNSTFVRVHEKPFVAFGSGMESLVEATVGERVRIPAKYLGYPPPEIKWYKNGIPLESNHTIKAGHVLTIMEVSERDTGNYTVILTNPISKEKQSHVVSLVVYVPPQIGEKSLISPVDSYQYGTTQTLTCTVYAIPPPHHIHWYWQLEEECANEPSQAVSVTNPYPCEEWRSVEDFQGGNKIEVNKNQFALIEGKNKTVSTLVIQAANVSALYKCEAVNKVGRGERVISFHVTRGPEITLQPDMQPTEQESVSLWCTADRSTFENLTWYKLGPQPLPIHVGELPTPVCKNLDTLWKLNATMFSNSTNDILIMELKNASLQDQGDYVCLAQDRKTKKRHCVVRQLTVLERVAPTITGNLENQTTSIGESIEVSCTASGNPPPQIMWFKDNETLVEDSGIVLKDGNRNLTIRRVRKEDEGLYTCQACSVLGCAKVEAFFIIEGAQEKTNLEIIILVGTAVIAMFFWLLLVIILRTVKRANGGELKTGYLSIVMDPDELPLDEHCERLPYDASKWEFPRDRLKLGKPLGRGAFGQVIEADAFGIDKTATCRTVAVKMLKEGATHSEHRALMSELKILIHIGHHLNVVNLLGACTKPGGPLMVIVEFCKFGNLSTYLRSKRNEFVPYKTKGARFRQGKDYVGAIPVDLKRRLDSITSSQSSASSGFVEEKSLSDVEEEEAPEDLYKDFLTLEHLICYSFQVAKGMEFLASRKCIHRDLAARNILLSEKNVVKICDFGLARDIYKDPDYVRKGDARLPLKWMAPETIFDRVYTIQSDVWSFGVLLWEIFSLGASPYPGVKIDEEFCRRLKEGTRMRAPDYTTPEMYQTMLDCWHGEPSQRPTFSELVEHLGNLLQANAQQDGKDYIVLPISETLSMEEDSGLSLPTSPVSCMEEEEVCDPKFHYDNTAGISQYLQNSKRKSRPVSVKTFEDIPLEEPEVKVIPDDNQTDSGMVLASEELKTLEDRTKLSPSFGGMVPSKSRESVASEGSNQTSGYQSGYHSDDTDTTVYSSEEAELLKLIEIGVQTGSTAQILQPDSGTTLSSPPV

[2] = target: Histamine H2 receptor (Homo sapiens) (UniProt P25021); test: Inhibition of histamine H2 receptor at 10 uM
Histamine H2 receptor (Homo sapiens), sequence (P25021 whole entry): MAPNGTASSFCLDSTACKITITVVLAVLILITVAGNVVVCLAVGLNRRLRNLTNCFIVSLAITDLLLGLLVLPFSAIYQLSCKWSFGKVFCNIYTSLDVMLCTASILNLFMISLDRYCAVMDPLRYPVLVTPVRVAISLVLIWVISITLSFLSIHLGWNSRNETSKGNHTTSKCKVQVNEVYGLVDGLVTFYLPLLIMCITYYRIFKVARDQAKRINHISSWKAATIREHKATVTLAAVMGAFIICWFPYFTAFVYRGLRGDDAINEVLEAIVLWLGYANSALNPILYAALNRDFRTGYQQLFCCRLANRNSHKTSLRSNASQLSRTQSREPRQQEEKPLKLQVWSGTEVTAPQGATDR

Cytochrome P450 3A4 = Cytochrome P450 3A4 (Homo sapiens, UniProt P08684); test: Inhibition of CYP3A4; format: ADME
Cytochrome P450 3A4, sequence (P08684 whole entry): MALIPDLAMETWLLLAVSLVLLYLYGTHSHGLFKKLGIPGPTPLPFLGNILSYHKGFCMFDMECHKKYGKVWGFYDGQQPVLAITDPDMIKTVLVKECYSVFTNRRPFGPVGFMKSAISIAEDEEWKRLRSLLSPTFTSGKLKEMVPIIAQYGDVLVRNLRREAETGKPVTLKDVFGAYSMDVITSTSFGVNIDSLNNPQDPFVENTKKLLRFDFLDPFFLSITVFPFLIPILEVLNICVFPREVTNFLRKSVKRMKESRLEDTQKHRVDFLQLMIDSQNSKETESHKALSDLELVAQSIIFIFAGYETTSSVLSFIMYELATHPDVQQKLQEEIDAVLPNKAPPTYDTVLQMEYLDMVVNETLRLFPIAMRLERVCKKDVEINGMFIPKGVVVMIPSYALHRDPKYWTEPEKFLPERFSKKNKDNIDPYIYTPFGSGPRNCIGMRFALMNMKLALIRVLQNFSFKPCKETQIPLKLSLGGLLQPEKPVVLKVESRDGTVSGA

[3] = target: Sodium-dependent dopamine transporter (Homo sapiens) (UniProt Q01959); test: Inhibition of dopamine transporter at 10 uM
[4] = Cmax in CD1 mouse at 30 mg/kg administered as 5% phosal solution after 24 hrs; format: ADME, organism-based; parameters: dose 30 mg/kg; conditions: in vivo
Procedure, shortened: (§1)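 Female CD-1 mice (n = 3) given 30 mg/kg orally in 5% phosal solution (dihydrochloride salt; target ca. 3 mg/mL, dosed at 10 mL/kg).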

[5] = target: Voltage-gated inwardly rectifying potassium channel KCNH2 (Homo sapiens, UniProt Q12809); test: Inhibition of human ERG; conditions: read-out: ED50 (the source's name)
Voltage-gated inwardly rectifying potassium channel KCNH2, sequence (Q12809 whole entry): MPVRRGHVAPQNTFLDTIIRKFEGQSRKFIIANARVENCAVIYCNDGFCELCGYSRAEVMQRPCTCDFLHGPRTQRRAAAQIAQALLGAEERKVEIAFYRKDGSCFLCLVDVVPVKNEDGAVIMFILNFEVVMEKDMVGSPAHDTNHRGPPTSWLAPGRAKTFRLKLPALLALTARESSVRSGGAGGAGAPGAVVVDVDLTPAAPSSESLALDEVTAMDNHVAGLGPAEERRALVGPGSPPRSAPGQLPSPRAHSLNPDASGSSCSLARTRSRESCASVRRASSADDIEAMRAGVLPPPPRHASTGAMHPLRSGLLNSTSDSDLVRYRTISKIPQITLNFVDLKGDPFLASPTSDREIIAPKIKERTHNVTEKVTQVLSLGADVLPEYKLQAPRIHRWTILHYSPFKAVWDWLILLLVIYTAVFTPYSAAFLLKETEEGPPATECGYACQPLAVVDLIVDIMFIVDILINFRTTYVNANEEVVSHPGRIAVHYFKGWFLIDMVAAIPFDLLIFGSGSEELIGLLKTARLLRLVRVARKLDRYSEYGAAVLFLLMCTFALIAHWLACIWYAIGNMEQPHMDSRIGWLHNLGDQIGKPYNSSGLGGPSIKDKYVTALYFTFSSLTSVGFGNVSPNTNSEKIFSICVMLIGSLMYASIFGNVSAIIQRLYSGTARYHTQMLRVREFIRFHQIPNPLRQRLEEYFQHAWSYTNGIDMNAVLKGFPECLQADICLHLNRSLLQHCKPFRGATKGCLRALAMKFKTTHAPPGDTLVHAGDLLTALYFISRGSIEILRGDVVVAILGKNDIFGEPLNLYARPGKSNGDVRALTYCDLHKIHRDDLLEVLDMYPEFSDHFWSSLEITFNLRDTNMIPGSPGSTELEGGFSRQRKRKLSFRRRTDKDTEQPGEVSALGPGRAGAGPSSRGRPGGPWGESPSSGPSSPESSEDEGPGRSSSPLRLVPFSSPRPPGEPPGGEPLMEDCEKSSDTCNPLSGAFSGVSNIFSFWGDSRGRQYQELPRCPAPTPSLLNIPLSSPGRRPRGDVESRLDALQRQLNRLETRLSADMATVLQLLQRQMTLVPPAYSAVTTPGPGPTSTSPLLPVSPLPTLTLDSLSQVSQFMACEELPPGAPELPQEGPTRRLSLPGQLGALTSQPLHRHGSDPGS

[6] = Drug level in po dosed CD1 mouse administered as 5% phosal solution after 1 hr; format: ADME, organism-based; conditions: in vivo, read-out: Drug uptake
Procedure, shortened: (§2)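 Preliminary exposure study in female CD-1 mice dosed by oral route; vehicles included 5% phosal solution. Plasma analysed for compound at 1-h and 4-h timepoints.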

[7] = target: T1, Vascular endothelial growth factor receptor 2; conditions: HEK293
Target sequence in this assay (P35968 whole entry, looked up): as the sequence (P35968 whole entry) above

[8] = Drug level in po dosed CD1 mouse administered as 5% phosal solution after 4 hrs; format: ADME, organism-based; conditions: in vivo, read-out: Drug uptake; procedure, shortened: as §2
[9] = Inhibition of adenosine receptor at 10 uM
[10] = target: Vascular endothelial growth factor receptor 3 (Homo sapiens) (UniProt P35916); test: Inhibition of VEGFR3 at 10 uM
Vascular endothelial growth factor receptor 3 (Homo sapiens), sequence (P35916 whole entry): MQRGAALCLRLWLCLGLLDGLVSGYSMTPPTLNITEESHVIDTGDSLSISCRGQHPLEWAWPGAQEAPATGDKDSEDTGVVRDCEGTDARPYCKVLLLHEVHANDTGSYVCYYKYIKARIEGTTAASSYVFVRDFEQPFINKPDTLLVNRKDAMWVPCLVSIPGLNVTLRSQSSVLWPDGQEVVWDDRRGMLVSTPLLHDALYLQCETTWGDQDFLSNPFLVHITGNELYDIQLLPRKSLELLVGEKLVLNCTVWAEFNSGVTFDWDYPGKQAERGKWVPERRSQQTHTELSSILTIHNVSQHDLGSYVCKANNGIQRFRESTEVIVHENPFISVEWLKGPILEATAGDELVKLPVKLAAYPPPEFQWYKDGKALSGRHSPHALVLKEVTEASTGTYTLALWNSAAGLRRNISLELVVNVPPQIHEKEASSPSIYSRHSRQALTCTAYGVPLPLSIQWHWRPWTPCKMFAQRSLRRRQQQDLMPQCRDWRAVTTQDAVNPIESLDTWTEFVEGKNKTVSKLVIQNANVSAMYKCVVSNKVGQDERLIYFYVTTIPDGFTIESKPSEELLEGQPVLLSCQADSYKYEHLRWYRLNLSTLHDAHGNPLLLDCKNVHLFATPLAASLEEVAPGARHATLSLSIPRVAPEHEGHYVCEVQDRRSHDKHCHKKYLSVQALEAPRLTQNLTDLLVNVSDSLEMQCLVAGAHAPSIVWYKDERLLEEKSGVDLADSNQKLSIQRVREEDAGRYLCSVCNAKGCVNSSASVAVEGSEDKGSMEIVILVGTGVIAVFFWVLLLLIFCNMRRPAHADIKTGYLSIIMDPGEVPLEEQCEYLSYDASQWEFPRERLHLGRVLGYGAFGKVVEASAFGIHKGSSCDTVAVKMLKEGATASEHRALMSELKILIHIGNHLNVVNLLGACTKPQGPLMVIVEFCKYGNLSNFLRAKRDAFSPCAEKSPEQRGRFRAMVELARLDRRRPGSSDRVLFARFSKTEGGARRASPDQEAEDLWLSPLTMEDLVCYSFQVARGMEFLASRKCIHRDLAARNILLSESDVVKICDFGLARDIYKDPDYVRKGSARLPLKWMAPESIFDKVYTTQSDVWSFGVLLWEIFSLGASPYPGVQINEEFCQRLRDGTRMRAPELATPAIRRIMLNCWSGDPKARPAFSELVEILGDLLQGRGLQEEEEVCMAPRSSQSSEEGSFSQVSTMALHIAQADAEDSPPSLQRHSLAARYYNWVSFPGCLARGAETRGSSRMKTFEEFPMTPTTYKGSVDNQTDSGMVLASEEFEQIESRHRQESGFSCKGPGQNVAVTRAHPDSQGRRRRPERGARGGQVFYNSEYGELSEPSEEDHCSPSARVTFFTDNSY

[11] = AUC (0 to 24 hrs) in CD1 mouse at 30 mg/kg administered as 5% phosal solution; format: ADME, organism-based; parameters: time < 24 hr, dose 30 mg/kg; conditions: plasma; procedure, shortened: as §1
[12] = target: Fibroblast growth factor receptor 1 (Homo sapiens) (UniProt P11362); test: Inhibition of FGFR1 at 10 uM
[13] = Solubility in deionized water; format: physicochemical

Compound: CC(C)(C)c1ccc(Nc2nnc(-c3ccc(C(N)=O)cc3)c3ccccc23)cc1
- EC50 (HUVEC): 250 nM

Compound: COc1cc2/c(=N/c3ccc(Br)cc3F)nc[nH]c2cc1OCC1CCN(C)CC1 [VANDETANIB]
- EC50 (HUVEC): 280 nM

- IC50 [1]: > 10000 nM
Compound: CNS(=O)(=O)c1ccc(Nc2nnc(-c3ccc(C(N)=O)cc3)c3ccccc23)cc1

- IC50 [1]: > 10000 nM
Compound: NC(=O)c1ccc(-c2nnc(Nc3ccc(Oc4ccccc4)cc3)c3ccccc23)cc1

- inhibition [2]: 54%
- Activity (Cytochrome P450 3A4): Not Active
- inhibition [3]: 77%
- Cmax [4]: 25.9 µM
- concentration at 1 h [6]: 22.7 µM
- ED50 [7]: 10 nM
- concentration at 4 h [8]: 18.8 µM
- inhibition [9]: 65%
- inhibition [10]: 33%
- AUC(0-t) at 24 h [11]: 891 µM·h
- inhibition [12]: 38%
- solubility [13]: 1000 µg/mL (≈ 2610 µM)
Compound: Clc1ccc(Nc2nnc(-c3cccc4cnccc34)c3ccccc23)cc1
- EC50 (HUVEC): 210 nM
- IC50 [5]: 3000 nM

Compound: COc1cc2c(Oc3ccc4[nH]c(C)cc4c3F)ncnc2cc1OCCCN1CCCC1 [CEDIRANIB]
- EC50 (HUVEC): 12 nM

- ED50 [7]: > 10000 nM
Compound: COc1ccc(Nc2nnc(-c3ccc(C(N)=O)cc3)c3ccccc23)cc1
